In brackets after ≈: the same amount, converted by molar mass.
Assays:
Enterobacter [1] = experiment: Antimicrobial activity against Enterobacter isolates producing extended-spectrum beta-lactamase assessed as percent resistant isolates by disk diffusion method
Enterobacter [2] = experiment: Antimicrobial activity against Enterobacter isolates producing extended-spectrum beta-lactamase TEM-ES by agar dilution method; assay type: functional
Method in brief: (§1)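 Enterobacterial clinical isolates on Mueller-Hinton agar. Agar dilution with an inoculum of 10⁴ CFU per spot gave MICs of selected β-lactams. β-lactams were tested alone or with a fixed level of clavulanic acid (4 μg/ml) or tazobactam (4 μg/ml).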

Enterobacter [3] = experiment: Antimicrobial activity against Enterobacter isolates producing extended-spectrum beta-lactamase CTX-M-14 by agar dilution method; assay type: functional
Method in brief: as §1

Enterobacter [4] = experiment: Antimicrobial activity against Enterobacter isolates producing extended-spectrum beta-lactamase CTX-M-2 by agar dilution method; assay type: functional
Method in brief: as §1

Enterobacter [5] = experiment: Antimicrobial activity against Enterobacter isolates producing extended-spectrum beta-lactamase CTX-M-9 by agar dilution method; assay type: functional
Method in brief: as §1

Enterobacter [6] = experiment: Antimicrobial activity against Enterobacter isolates producing extended-spectrum beta-lactamase CTX-M-1 by agar dilution method; assay type: functional
Method in brief: as §1

Enterobacter [7] = experiment: Antimicrobial activity against Enterobacter isolates producing extended-spectrum beta-lactamase SHV-ES by agar dilution method; assay type: functional
Method in brief: as §1

Enterobacter [8] = experiment: Antimicrobial activity against Enterobacter isolates producing extended-spectrum beta-lactamase CTX-M-15 by agar dilution method; assay type: functional
Method in brief: as §1

NCC[C@H](O)C(=O)N[C@@H]1C[C@H](N)[C@@H](O[C@H]2O[C@H](CN)[C@@H](O)[C@H](O)[C@H]2O)[C@H](O)[C@H]1O[C@H]1O[C@H](CO)[C@@H](O)[C@H](N)[C@H]1O [AMIKACIN]
Activity (Enterobacter [1]): 2%

CC1(C)S[C@@H]2[C@H](NC(=O)[C@H](N)c3ccc(O)cc3)C(=O)N2[C@H]1C(=O)O [AMOXICILLIN]
MIC (Enterobacter [2]): > 256 mg/L
MIC (Enterobacter [3]): > 256 mg/L
MIC (Enterobacter [4]): > 256 mg/L
MIC (Enterobacter [5]): > 256 mg/L
MIC (Enterobacter [6]): > 256 mg/L
MIC (Enterobacter [7]): > 256 mg/L
MIC (Enterobacter [8]): > 256 mg/L

C[C@H]1[C@H](NC(=O)/C(=N\OC(C)(C)C(=O)O)c2csc(N)n2)C(=O)N1S(=O)(=O)O [AZTREONAM]
MIC (Enterobacter [2]): 2 mg/L (≈ 4.59 µM)
MIC (Enterobacter [3]): 2 mg/L (≈ 4.59 µM)
MIC (Enterobacter [4]): 16 mg/L (≈ 36.7 µM)
MIC (Enterobacter [5]): 2 mg/L (≈ 4.59 µM)
MIC (Enterobacter [6]): 64 mg/L (≈ 147 µM)
MIC (Enterobacter [7]): 2 mg/L (≈ 4.59 µM)
MIC (Enterobacter [8]): 2 mg/L (≈ 4.59 µM)

CO/N=C(\C(=O)N[C@@H]1C(=O)N2C(C(=O)[O-])=C(C[N+]3(C)CCCC3)CS[C@H]12)c1csc(N)n1 [CEFEPIME]
MIC (Enterobacter [2]): 0.25 mg/L (≈ 0.52 µM)
MIC (Enterobacter [3]): 2 mg/L (≈ 4.16 µM)
MIC (Enterobacter [4]): 16 mg/L (≈ 33.3 µM)
MIC (Enterobacter [5]): 2 mg/L (≈ 4.16 µM)
MIC (Enterobacter [6]): 32 mg/L (≈ 66.6 µM)
MIC (Enterobacter [7]): 0.25 mg/L (≈ 0.52 µM)
MIC (Enterobacter [8]): 8 mg/L (≈ 16.6 µM)

CO/N=C(\C(=O)N[C@@H]1C(=O)N2C(C(=O)O)=C(COC(C)=O)CS[C@H]12)c1csc(N)n1 [CEFOTAXIME]
MIC (Enterobacter [2]): 0.12 mg/L (≈ 0.263 µM)
MIC (Enterobacter [3]): 32 mg/L (≈ 70.3 µM)
MIC (Enterobacter [4]): 128 mg/L (≈ 281 µM)
MIC (Enterobacter [5]): 32 mg/L (≈ 70.3 µM)
MIC (Enterobacter [6]): > 256 mg/L
MIC (Enterobacter [7]): 2 mg/L (≈ 4.39 µM)
MIC (Enterobacter [8]): 128 mg/L (≈ 281 µM)

CO[C@@]1(NC(=O)Cc2cccs2)C(=O)N2C(C(=O)O)=C(COC(N)=O)CS[C@@H]21 [CEFOXITIN]
MIC (Enterobacter [2]): 4 mg/L (≈ 9.36 µM)
MIC (Enterobacter [3]): 4 mg/L (≈ 9.36 µM)
MIC (Enterobacter [4]): 4 mg/L (≈ 9.36 µM)
MIC (Enterobacter [5]): 8 mg/L (≈ 18.7 µM)
MIC (Enterobacter [6]): 8 mg/L (≈ 18.7 µM)
MIC (Enterobacter [7]): 4 mg/L (≈ 9.36 µM)
MIC (Enterobacter [8]): 4 mg/L (≈ 9.36 µM)

CC(C)(O/N=C(\C(=O)N[C@@H]1C(=O)N2C(C(=O)[O-])=C(C[n+]3ccccc3)CS[C@H]12)c1csc(N)n1)C(=O)O [CEFTAZIDIME]
MIC (Enterobacter [2]): 4 mg/L (≈ 7.32 µM)
MIC (Enterobacter [3]): 0.5 mg/L (≈ 0.915 µM)
MIC (Enterobacter [4]): 1 mg/L (≈ 1.83 µM)
MIC (Enterobacter [5]): 1 mg/L (≈ 1.83 µM)
MIC (Enterobacter [6]): 4 mg/L (≈ 7.32 µM)
MIC (Enterobacter [7]): 0.25 mg/L (≈ 0.457 µM)
MIC (Enterobacter [8]): 1 mg/L (≈ 1.83 µM)

CC(=O)OCC1=C(C(=O)O)N2C(=O)[C@@H](NC(=O)Cc3cccs3)[C@H]2SC1 [CEPHALOTHIN]
MIC (Enterobacter [2]): > 256 mg/L
MIC (Enterobacter [3]): > 256 mg/L
MIC (Enterobacter [4]): > 256 mg/L
MIC (Enterobacter [5]): > 256 mg/L
MIC (Enterobacter [6]): > 256 mg/L
MIC (Enterobacter [7]): > 256 mg/L
MIC (Enterobacter [8]): > 256 mg/L

O=C(N[C@H](CO)[C@H](O)c1ccc([N+](=O)[O-])cc1)C(Cl)Cl [CHLORAMPHENICOL]
Activity (Enterobacter [1]): 30%

O=C(O)c1cn(C2CC2)c2cc(N3CCNCC3)c(F)cc2c1=O [CIPROFLOXACIN]
Activity (Enterobacter [1]): 50%

C[C@@H](O)[C@H]1C(=O)N2C(C(=O)O)=C(S[C@@H]3CN[C@H](C(=O)Nc4cccc(C(=O)O)c4)C3)[C@H](C)[C@H]12 [ERTAPENEM]
MIC (Enterobacter [2]): 0.06 mg/L (≈ 0.126 µM)
MIC (Enterobacter [3]): 0.003 mg/L (≈ 0.00631 µM)
MIC (Enterobacter [4]): 0.06 mg/L (≈ 0.126 µM)
MIC (Enterobacter [5]): 0.06 mg/L (≈ 0.126 µM)
MIC (Enterobacter [6]): 0.12 mg/L (≈ 0.252 µM)
MIC (Enterobacter [7]): 0.06 mg/L (≈ 0.126 µM)
MIC (Enterobacter [8]): 0.003 mg/L (≈ 0.00631 µM)

C[C@@H](O)[C@H]1C(=O)N2C(C(=O)O)=C(SCCNC=N)C[C@H]12 [IMIPENEM ANHYDROUS]
MIC (Enterobacter [2]): 0.25 mg/L (≈ 0.835 µM)
MIC (Enterobacter [3]): 0.25 mg/L (≈ 0.835 µM)
MIC (Enterobacter [4]): 0.25 mg/L (≈ 0.835 µM)
MIC (Enterobacter [5]): 0.25 mg/L (≈ 0.835 µM)
MIC (Enterobacter [6]): 0.25 mg/L (≈ 0.835 µM)
MIC (Enterobacter [7]): 0.25 mg/L (≈ 0.835 µM)
MIC (Enterobacter [8]): 0.25 mg/L (≈ 0.835 µM)

CCN1CCN(C(=O)N[C@@H](C(=O)N[C@@H]2C(=O)N3[C@@H]2SC(C)(C)[C@@H]3C(=O)O)c2ccccc2)C(=O)C1=O [PIPERACILLIN]
MIC (Enterobacter [2]): 32 mg/L (≈ 61.8 µM)
MIC (Enterobacter [3]): 32 mg/L (≈ 61.8 µM)
MIC (Enterobacter [4]): 128 mg/L (≈ 247 µM)
MIC (Enterobacter [5]): 64 mg/L (≈ 124 µM)
MIC (Enterobacter [6]): > 256 mg/L
MIC (Enterobacter [7]): 32 mg/L (≈ 61.8 µM)
MIC (Enterobacter [8]): 128 mg/L (≈ 247 µM)

CC1(C)S[C@@H]2[C@H](NC(=O)[C@H](C(=O)O)c3ccsc3)C(=O)N2[C@H]1C(=O)O [TICARCILLIN]
MIC (Enterobacter [2]): > 256 mg/L
MIC (Enterobacter [3]): > 256 mg/L
MIC (Enterobacter [4]): > 256 mg/L
MIC (Enterobacter [5]): > 256 mg/L
MIC (Enterobacter [6]): > 256 mg/L
MIC (Enterobacter [7]): > 256 mg/L
MIC (Enterobacter [8]): > 256 mg/L

Reference: ChEMBL document CHEMBL1155137, “Extended-spectrum beta-lactamases of the CTX-M type now in Switzerland” (2007)
